Results from ChEMBL document CHEMBL4480426, “Novel multi-target directed ligands based on annelated xanthine scaffold with aromatic substituents acting on adenosine receptor and monoamine oxidase B. Synthesis, in vitro and in silico studies” (Bioorg Med Chem, 2019).

What was measured:
[1] = Antioxidant activity assessed as increase in total ferric ion reducing activity at 1000 uM using FeCl3.6H2O and TPTZ incubated for 10 mins under dark condition by FRAP assay relative to control; type: functional; parameters: scale not given: the % may be the effect or the level left
Procedure, shortened: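 FRAP reagent made by mixing 10 parts 300 mM acetate buffer pH 3.6, 1 part 10 mM TPTZ in 40 mM HCl and 1 part 20 mM FeCl3·6H2O. Reagent mixed with compound solution, 10 min at room temperature in the dark. Ferrous-TPTZ complex read at 593 nm. Result is absorbance increase versus solvent sample. FeSO4·7H2O standard curve, 37.5–1200 μM.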

[2] = target: T1, Amine oxidase [flavin-containing] B (Homo sapiens, UniProt P27338); test: Inhibition of recombinant human MAOB expressed in baculovirus infected BTI insect cells using p-tyramine as substrate preincubated for 30 mins followed by substrate addition and measured over 45 mins by horseradish peroxidase-Amplex Red-coupled fluorometric assay
T1 sequence (P27338 whole entry): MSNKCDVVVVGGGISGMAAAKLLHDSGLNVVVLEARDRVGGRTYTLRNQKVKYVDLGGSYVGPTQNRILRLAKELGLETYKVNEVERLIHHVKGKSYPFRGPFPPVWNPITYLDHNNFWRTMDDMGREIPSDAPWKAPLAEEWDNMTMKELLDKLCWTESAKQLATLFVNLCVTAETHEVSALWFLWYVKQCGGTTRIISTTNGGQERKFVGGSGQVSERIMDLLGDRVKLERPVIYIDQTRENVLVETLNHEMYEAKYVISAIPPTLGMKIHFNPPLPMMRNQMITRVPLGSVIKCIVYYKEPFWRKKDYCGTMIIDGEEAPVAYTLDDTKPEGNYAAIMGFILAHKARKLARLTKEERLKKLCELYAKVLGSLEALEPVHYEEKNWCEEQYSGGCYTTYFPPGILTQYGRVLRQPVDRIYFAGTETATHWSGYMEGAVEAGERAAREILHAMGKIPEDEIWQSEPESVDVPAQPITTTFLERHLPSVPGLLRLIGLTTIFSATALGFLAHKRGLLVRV
Procedure, shortened: (§1)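 Human recombinant MAO-A or MAO-B enzyme. Activity detected fluorometrically with the Amplex Red monoamine oxidase assay.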

[3] = target: T2, Adenosine receptor A1 (Rattus norvegicus, UniProt P25099); test: Displacement of [3H]CCPA from adenosine A1 receptor in rat brain cortical membranes; type: cell membranes
T2 sequence (P25099 whole entry): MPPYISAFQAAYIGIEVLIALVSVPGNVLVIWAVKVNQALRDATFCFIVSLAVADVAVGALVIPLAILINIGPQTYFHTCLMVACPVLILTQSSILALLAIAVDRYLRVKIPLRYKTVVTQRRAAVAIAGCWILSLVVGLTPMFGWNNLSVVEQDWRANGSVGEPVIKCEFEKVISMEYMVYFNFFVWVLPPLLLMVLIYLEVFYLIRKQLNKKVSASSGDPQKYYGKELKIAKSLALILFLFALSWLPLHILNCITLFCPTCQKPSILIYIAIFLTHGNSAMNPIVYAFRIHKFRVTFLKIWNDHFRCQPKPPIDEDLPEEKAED

[4] = tested on: Brain; test: Antioxidant activity in rat brain homogenate assessed as inhibition of FeCl2/ascorbic acid-induced lipid peroxidation by measuring reduction in TBARS level at 1000 uM preincubated for 5 mins followed by FeCl2/ascorbic acid addition and measured after 30 mins relative to control; type: functional, tissue-based; parameters: scale not given: the % may be the effect or the level left
Procedure, shortened: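 Rat brain homogenate in 0.9% saline, 10 mg tissue/ml, preincubated 5 min at 37 °C with compound or vehicle. Peroxidation started with 0.5 mM FeCl2 plus 2 mM ascorbic acid (added-solution concentrations). After 30 min, stopped with 0.2% BHT. Thiobarbituric acid reagent added, heated 15 min in boiling water, TBARS extracted into n-butanol and read at 532 nm. Carvedilol as reference.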

[5] = target: T3, Amine oxidase [flavin-containing] A (Homo sapiens, UniProt P21397); test: Inhibition of recombinant human MAOA expressed in baculovirus infected BTI insect cells using p-tyramine as substrate preincubated for 30 mins followed by substrate addition and measured over 45 mins by horseradish peroxidase-Amplex Red-coupled fluorometric assay; procedure, shortened: as §1
T3 sequence (P21397 whole entry): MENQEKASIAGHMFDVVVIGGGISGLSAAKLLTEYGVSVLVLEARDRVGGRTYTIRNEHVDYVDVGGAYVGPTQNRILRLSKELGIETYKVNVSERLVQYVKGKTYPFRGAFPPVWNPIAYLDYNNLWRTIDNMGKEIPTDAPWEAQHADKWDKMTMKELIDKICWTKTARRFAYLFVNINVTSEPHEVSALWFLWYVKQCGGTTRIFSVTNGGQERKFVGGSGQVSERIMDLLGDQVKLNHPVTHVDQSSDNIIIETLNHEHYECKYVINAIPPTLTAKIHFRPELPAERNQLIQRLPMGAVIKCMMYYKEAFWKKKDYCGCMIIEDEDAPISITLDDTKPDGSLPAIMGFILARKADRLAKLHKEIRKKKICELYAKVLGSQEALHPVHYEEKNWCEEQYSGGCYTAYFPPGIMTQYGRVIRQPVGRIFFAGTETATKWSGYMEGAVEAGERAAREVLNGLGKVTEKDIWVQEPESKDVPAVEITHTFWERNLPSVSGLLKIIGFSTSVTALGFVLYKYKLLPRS

[6] = target: T4, Adenosine receptor A2b (Homo sapiens, UniProt P29275); test: Displacement of [3H]PSB603 from recombinant human adenosine A2b receptor expressed in HEK293 cells; type: cell-based
T4 sequence (P29275 whole entry): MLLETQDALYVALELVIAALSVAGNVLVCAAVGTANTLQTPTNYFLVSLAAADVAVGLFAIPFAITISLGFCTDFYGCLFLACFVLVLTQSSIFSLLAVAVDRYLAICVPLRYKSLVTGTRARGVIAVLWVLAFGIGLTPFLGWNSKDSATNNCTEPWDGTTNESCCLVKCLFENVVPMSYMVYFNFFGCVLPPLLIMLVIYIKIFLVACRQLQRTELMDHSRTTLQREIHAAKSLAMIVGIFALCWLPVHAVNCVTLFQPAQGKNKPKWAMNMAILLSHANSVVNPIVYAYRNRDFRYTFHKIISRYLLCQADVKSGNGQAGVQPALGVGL

[7] = tested on: HepG2; test: Hepatotoxicity against human HepG2 cells assessed as reduction in cell viability at 100 uM measured after 72 hrs by CellTiter96 Aqueous non-radioactive cell proliferation assay; type: toxicity, cell-based; settings: hepg2, 72 h
Procedure, shortened: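 HepG2 cells seeded at 1.5×10^4 cells/well in MEM with 4.5 g/L glucose and 10% FBS, grown 24 h at 37 °C, 5% CO2. Compounds diluted in the same medium and applied for 72 h. CellTiter 96 AQueous reagent then added for 2 h, absorbance read at 490 nm. One-way ANOVA with Bonferroni post test.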

[8] = target: T5, Adenosine receptor A3 (Homo sapiens, UniProt P0DMS8); test: Displacement of [3H]PSB11 from recombinant human adenosine A3 receptor expressed in CHO cells; type: cell-based
T5 sequence (P0DMS8 whole entry): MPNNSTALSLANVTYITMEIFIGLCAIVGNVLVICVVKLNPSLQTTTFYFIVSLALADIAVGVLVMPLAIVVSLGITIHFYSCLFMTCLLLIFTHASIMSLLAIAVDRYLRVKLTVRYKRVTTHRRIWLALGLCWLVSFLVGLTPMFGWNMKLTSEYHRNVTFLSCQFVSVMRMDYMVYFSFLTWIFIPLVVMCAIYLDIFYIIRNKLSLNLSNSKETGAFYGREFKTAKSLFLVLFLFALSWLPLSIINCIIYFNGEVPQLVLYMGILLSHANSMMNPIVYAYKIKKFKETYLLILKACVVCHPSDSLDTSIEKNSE

[9] = target: T3, Amine oxidase [flavin-containing] A; test: Inhibition of recombinant human MAOA expressed in baculovirus infected BTI insect cells at 1 to 100 uM using p-tyramine as substrate preincubated for 30 mins followed by substrate addition and measured over 45 mins by horseradish peroxidase-Amplex Red-coupled fluorometric assay relative to control; settings: 0.75 h; procedure, shortened: as §1
[10] = target: Adenosine receptor A2a (Homo sapiens, UniProt P29274); test: Displacement of [3H]MSX2 from recombinant human adenosine A2a receptor expressed in HEK293 cells; type: cell-based
Adenosine receptor A2a, sequence (P29274 whole entry): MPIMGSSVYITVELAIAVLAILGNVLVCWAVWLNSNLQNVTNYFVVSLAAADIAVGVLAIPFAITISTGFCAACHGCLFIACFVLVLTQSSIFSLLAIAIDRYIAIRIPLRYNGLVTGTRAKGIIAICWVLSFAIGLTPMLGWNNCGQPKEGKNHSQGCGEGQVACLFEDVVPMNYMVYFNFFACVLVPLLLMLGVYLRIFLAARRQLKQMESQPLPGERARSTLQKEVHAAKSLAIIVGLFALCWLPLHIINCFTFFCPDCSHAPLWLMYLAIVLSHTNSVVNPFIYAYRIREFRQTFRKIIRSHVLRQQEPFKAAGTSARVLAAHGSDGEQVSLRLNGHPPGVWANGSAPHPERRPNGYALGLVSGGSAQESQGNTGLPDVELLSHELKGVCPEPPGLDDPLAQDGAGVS

[11] = target: Adenosine receptor A1 (Rattus norvegicus) (UniProt P25099); test: Displacement of [3H]CCPA from rat adenosine A1 receptor

IC50 [2] [nM]	Ki [3] [nM]	IC50 [5] [nM]	Ki [6] [nM]	Ki [8] [nM]	inhibition (INH) [9] [%]	Ki [10] [nM]	Ki [11] [nM]	SMILES	Activity [1] [%]	Activity [4] [%]	Activity [7]
150	2320	> 1000	> 1000	> 1000	1	1610	–	Cn1c(=O)c2c(nc3n2CCCN3Cc2ccccc2Br)n(C)c1=O	3.4	29.5	Toxic
–	–	–	–	–	–	–	–	COc1ccccc1OCCNCC(O)COc1cccc2[nH]c3ccccc3c12 (stereo not given)	–	44.8	–
570	1550	> 100000	> 1000	> 1000	10	189	–	Cn1c(=O)c2c(nc3n2CCCN3Cc2c(F)cccc2Cl)n(C)c1=O	–	–	Toxic
–	–	–	–	–	–	–	802 to 1120	Cn1c(=O)c2c(nc3n2CCCN3Cc2cccc(Cl)c2)n(C)c1=O	–	–	–
